According to PMC4462192 (Bioorganic & medicinal chemistry letters, 2015):

Columns and labels:
GGTase II = target: T1, GGTase II (Homo sapiens, UniProt P53611+Q92696); conditions: cited from earlier work
T1 sequence (Q92696 1-567): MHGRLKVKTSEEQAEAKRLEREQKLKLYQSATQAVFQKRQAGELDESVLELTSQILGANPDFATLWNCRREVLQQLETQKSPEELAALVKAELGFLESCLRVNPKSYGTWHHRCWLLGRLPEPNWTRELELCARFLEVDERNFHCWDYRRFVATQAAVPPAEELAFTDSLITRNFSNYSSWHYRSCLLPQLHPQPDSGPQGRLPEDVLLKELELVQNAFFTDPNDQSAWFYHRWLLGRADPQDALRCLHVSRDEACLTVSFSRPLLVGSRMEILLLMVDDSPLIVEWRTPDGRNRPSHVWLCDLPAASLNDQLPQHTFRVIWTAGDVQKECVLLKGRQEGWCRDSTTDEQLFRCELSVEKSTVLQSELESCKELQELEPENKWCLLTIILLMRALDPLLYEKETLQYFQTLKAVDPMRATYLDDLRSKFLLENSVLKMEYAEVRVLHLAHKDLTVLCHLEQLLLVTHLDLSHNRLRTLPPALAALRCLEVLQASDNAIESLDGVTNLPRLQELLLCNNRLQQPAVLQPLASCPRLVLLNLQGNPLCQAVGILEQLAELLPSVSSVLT
T1 sequence (P53611 1-331): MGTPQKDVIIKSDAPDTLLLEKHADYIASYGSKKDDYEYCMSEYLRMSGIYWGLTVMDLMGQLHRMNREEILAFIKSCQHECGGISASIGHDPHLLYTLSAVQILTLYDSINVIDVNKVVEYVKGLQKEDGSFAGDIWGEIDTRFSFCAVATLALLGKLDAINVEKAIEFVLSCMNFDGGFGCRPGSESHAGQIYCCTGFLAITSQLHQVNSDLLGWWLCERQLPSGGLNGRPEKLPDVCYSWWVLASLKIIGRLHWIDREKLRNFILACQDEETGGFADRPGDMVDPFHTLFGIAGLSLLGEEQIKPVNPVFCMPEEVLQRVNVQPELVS

[1] = system: geranylgeranyl diphosphate synthase (GGDPS); conditions: cited from earlier work
RPMI-8226 cells = assay: intracellular lambda light chain ELISA; format: cell-based, human; conditions: 48 hours, 5 mM, vs untreated control
Summary of the method: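 RPMI-8226 cells were incubated for 48 hours with test compound at 5 mM, alongside untreated and lovastatin (20 μM) controls. Intracellular lambda light chain was quantified by ELISA and expressed as percent of untreated control, mean + SD, n=3. Significance versus untreated cells was assessed by unpaired two-tailed t-test at p<0.05.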

[2] = system: farnesyl diphosphate synthase (FDPS); conditions: cited from earlier work
[3] = system: Rab6 geranylgeranylation in RPMI-8226 cells; assay: immunoblot for membrane-bound Rab6; format: cell-based, human; conditions: 48 hours, 5 mM, detergent (membrane) fraction
Summary of the method: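 RPMI-8226 human myeloma cells were exposed to test compound at 5 mM or left untreated for 48 hours, with lovastatin at 20 μM as a global prenylation-disruption control. Cells were lysed by Triton X-114 partitioning to give the detergent (membrane) fraction, which was immunoblotted for Rab6 with calnexin as the loading control. Blots are representative of two independent studies.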

| Structure (SMILES) | intracellular lambda light chain accumulation (RPMI-8226 cells) | activity against FDPS [2] | membrane-bound Rab6 level [3] | other results |
| --- | --- | --- | --- | --- |
| O=C(O)C(O)(Cc1cnc2ccccn12)P(=O)(O)O (single isomer, unassigned; enantiomer 4) [(+)-enantiomer 4] |  |  |  | activity of (+)-enantiomer relative to (−)-enantiomer (GGTase II): ~ 60 fold; inhibition of other enzyme involved in isoprenoid biosynthesis, probably GGDPS [1]: weak inhibition |
| O=C(O)C(O)(Cc1cccnc1)P(=O)(O)O (stereo not drawn) [compound 1, 2-(3-pyridinyl)-1-hydroxyethylidene-1,1-phosphonocarboxylic acid] | induce an accumulation of intracellular light chain | show little activity against FDPS | induces a decrease in the amount of membrane-bound Rab6 | difference in activity between the enantiomers (GGTase II): ~ 4 fold |
| O=C(O)C(Cc1cccnc1)P(=O)(O)O (stereo not drawn) [compound 2, 2-(3-pyridinyl)-1-ethylidene-1,1-phosphonocarboxylic acid] | do not significantly alter light chain trafficking | show little activity against FDPS | diminished the level of membrane-bound Rab6 to a lesser extent | GGTase II potency relative to PEHPC (GGTase II): potency similar to PEHPC |
| O=C(O)C(O)(Cc1ccc[n+]([O-])c1)P(=O)(O)O (stereo not drawn) [compound 6] | induce an accumulation of intracellular light chain |  | diminished the level of membrane-bound Rab6 to a lesser extent |  |
| O=C(O)C(Cc1ccc[n+]([O-])c1)P(=O)(O)O (stereo not drawn) [compound 7] | do not significantly alter light chain trafficking |  | did not decrease membrane-bound Rab6 levels |  |
